Results gathered from unrelated publications.
Compare with care: the assays were run in different laboratories.
Target: Rho-associated protein kinase 1 (ROCK1, Homo sapiens, UniProt Q13464)

`C[C@H]1CC[C@H](n2c3cnccc3c3cnc(Nc4ccc5c(n4)CCN(C(=O)CO)C5)nc32)CC1` gave a remaining signal of 100% (cell-free assay; 1 µM).
The remaining binding of `CCCCC(=O)Nc1ccc(-c2ccc3ncn(CCC)c(=O)c3c2)cn1` is reported as 100% (binding, competition with immobilised ligand; 0.5 µM).
`Cc1cc(O)c(-c2ccc([C@@H](C)CN(C)C)cc2)c2c1[nH]c(=O)c1sccc12` has an inhibition of -3.74% (enzyme activity, inhibitor; 0.1 µM).
`CN1CCN(C(=O)c2ccc(NC(=O)Nc3ccc(N(C)c4ccnc(Nc5ccc(CS(C)(=O)=O)cc5)n4)cc3)cc2)CC1` has a remaining binding of 17% (binding; 1 µM).
`COc1ccc2oc(-c3ccc4nc(N)oc4c3)c/c(=N\c3ccccc3NC(=O)CCN)c2c1` has a remaining binding of 106% (binding; 1 µM).
`Cc1cc(-c2ccnc3[nH]cc(F)c23)cc(F)c1[C@@]1(O)[C@H](C)CN(C2CCS(=O)(=O)CC2)C[C@@H]1C` has a remaining activity of 7.04% (enzyme activity, inhibitor; 0.1 µM).
The inhibition of `CO[C@@H]1[C@H](N(C)C(=O)c2ccccc2)C[C@H]2O[C@]1(C)n1c3ccccc3c3c4c(c5c6ccccc6n2c5c31)C(=O)NC4` is reported as 43% (enzyme activity, inhibitor; 1 µM).
For `Cc1cc(-c2ccnc3[nH]cc(F)c23)cc(F)c1[C@@]1(O)[C@H](C)CN(C(=O)CN)C[C@@H]1C`, the remaining activity was 48.7% (enzyme activity, inhibitor; 15 nM).
For `C=CC(=O)N1CCC[C@@H](n2nc(-c3ccc(Oc4ccccc4)cc3)c3c(N)ncnc32)C1`, the inhibition was 26% (enzyme activity, inhibitor; 1 µM).
